Results from different studies.
Protocols differ between the studies behind these lines. ≈ marks a conversion by molar mass, not a printed value.

SMILES | tested on | test | test system | setting | endpoint | result
CN1C[C@H](C(=O)N[C@]2(C)O[C@@]3(O)[C@@H]4CCCN4C(=O)[C@H](Cc4ccccc4)N3C2=O)C=C2c3cccc4[nH]cc(c34)C[C@H]21 | WI-38 | cell growth or viability, MTT | – | 72 h | EC50 | 57 µM
Cc1cccc(-n2ncc(Cl)c(Cl)c2=O)c1 | HCC827 | cell growth or viability, resazurin | – | 96 h | IC50 | 0.09 µM
O=C1CCc2ccc(O)c(c2)Oc2ccc(cc2)[C@H]2O[C@@H]2CO1 | – | tubulin polymerisation, inhibitor | – | – | IC50 | > 40 µM
O=C(CCCCCCCCCCOc1ccccc1)NP(=O)(O)O | Bacillus subtilis | microbial growth | ATCC23857 | – | MIC | > 200 µg/mL
N.N.[Cl][Pt][Cl] | HCC827 | cell growth or viability, MTT | – | 72 h | IC50 | 6 µM
O=C1CCc2ccc(O)c(c2)Oc2ccc(cc2)/C=C\CO1 | – | tubulin polymerisation, inhibitor | – | – | IC50 | > 40 µM
OC(Cn1cncn1)(Cn1cncn1)c1ccc(F)cc1F | Cryptococcus neoformans | microbial growth, broth dilution | – | – | MIC | 3.12 µg/mL (≈ 10.2 µM)
CCCCCCCC(=O)NP(=O)(O)O | Bacillus subtilis | microbial growth | ATCC23857 | – | MIC | > 200 µg/mL
COc1ccc(/C=C\c2cc(OC)c(OC)c(OC)c2)cc1 | – | tubulin polymerisation, inhibitor, absorbance | – | – | IC50 | 1.1 µM
Cc1ncc([N+](=O)[O-])n1CCO | Clostridium perfringens | microbial growth | – | – | MIC50 | 0.5 µg/mL (≈ 2.92 µM)
CN[C@@H]1[C@H](O)[C@H](NC)[C@H]2O[C@@]3(O)C(=O)C[C@@H](C)O[C@H]3O[C@@H]2[C@H]1O | Proteus vulgaris | microbial growth, broth dilution | ATCC33420 | – | MIC | 50 µg/mL (≈ 150 µM)
O=[N+]([O-])c1ccc(C2=[N+]([O-])c3ccccc3N3CCN=C23)cc1 | Clostridium perfringens | microbial growth | – | – | MIC50 | ≤ 0.06 µg/mL
Cc1cc(N(CCO)CCO)ccc1C=O | CAKI-1 | cell growth or viability | – | – | IC50 | > 10 µg/mL
